Data reported in ChEMBL document CHEMBL4190409, “New somatostatin-drug conjugates for effective targeting pancreatic cancer” (Bioorg Med Chem, 2018).
pIC50: −log10 of the molar value. The source made the active and inactive calls. The rule behind the calls is not given here. Peptide text beside a SMILES is read from it.

Tests used:
[1] = Half life in IMDM culture medium by LC-MS analysis; assay type: physicochemical
Summary of the method: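 Conjugate stock (10 µl) added to 1 ml IMDM (DME-based, 20% bovine serum) at 37°C. Aliquots taken at 1, 3, 6, 24, 48, 72 and 96 h, quenched with 2.5 vol ethanol, centrifuged, filtered and analysed by LC-MS. At least three measurements.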

[2] = system: CAPAN-1; assay: Cytotoxicity against human Capan1 cells after 48 hrs by XTT assay; assay type: functional, cell-based; conditions: CAPAN-1, 48 h
Summary of the method: (§1)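 Cells seeded at 5-10 x 10^4 cells/mL and preincubated 24 h, then washed and given fresh medium with a concentration series for 48 h or 72 h. XTT added for a further 2-4 h, absorbance read at 480 and 680 nm. % growth inhibition taken against medium+solvent and solvent-free controls. DMSO final <0.05%. Tetraplicates, each experiment run twice.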

[3] = system: CAPAN-1; assay: Cytotoxicity against human Capan1 cells after 72 hrs by XTT assay; assay type: functional, cell-based; conditions: CAPAN-1, 72 h; summary of the method: as §1
[4] = system: PANC-1; assay: Cytotoxicity against human PANC1 cells after 48 hrs by XTT assay; assay type: functional, cell-based; conditions: PANC-1, 48 h; summary of the method: as §1
[5] = system: PANC-1; assay: Cytotoxicity against human PANC1 cells after 72 hrs by XTT assay; assay type: functional, cell-based; conditions: PANC-1, 72 h; summary of the method: as §1
[6] = target: T1, Somatostatin receptor type 2 (Homo sapiens, UniProt P30874); assay: Agonist activity at SSTR2 (unknown origin) expressed in HEK293 cells assessed as inhibition of forskolin-induced CRE promoter activity at 10 to 1000 nM by luciferase reporter gene assay; assay type: functional, cell-based
Summary of the method: (§2)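 HEK-293 cells (70,000/well) co-transfected via JetPei with CRE-luciferase reporter, β-galactosidase construct and one SSTR subtype vector (empty pcDNA3.1 control). After 1 day, treated with 10 µM forskolin alone or with peptide. Luminescence read relative to forskolin alone and normalized to β-galactosidase (ONPG). Triplicates, representative of three experiments.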

[7] = target: T2, Somatostatin receptor type 3 (Homo sapiens, UniProt P32745); assay: Agonist activity at SSTR3 (unknown origin) expressed in HEK293 cells assessed as inhibition of forskolin-induced CRE promoter activity at 10 to 1000 nM by luciferase reporter gene assay; assay type: functional, cell-based; summary of the method: as §2
[8] = target: T3, Somatostatin receptor type 1 (Homo sapiens, UniProt P30872); assay: Agonist activity at SSTR1 (unknown origin) expressed in HEK293 cells assessed as inhibition of forskolin-induced CRE promoter activity at 10 to 1000 nM by luciferase reporter gene assay; assay type: functional, cell-based; summary of the method: as §2
[9] = target: T4, Somatostatin receptor type 4 (Homo sapiens, UniProt P31391); assay: Agonist activity at SSTR4 (unknown origin) expressed in HEK293 cells assessed as inhibition of forskolin-induced CRE promoter activity at 10 to 1000 nM by luciferase reporter gene assay; assay type: functional, cell-based; summary of the method: as §2
[10] = target: T5, Somatostatin receptor type 5 (Homo sapiens, UniProt P35346); assay: Agonist activity at SSTR5 (unknown origin) expressed in HEK293 cells assessed as inhibition of forskolin-induced CRE promoter activity at 10 to 1000 nM by luciferase reporter gene assay; assay type: functional, cell-based; summary of the method: as §2
[11] = target: T3, Somatostatin receptor type 1; assay: Drug uptake in HEK293 cells co-expressing SSTR1 (unknown origin) and RFP assessed as SSTR1-mediated drug accumulation by measuring mean fluorescence intensity measured after 30 mins by fluorescence microscopic analysis (reference value: 1.1); assay type: ADME, cell-based; conditions: hek293, 0.5 h
[12] = target: T1, Somatostatin receptor type 2; assay: Drug uptake in HEK293 cells co-expressing SSTR2 (unknown origin) and RFP assessed as SSTR2-mediated drug accumulation by measuring mean fluorescence intensity measured after 30 mins by fluorescence microscopic analysis (reference value: 1.1); assay type: ADME, cell-based; conditions: hek293, 0.5 h
[13] = target: T2, Somatostatin receptor type 3; assay: Drug uptake in HEK293 cells co-expressing SSTR3 (unknown origin) and RFP assessed as SSTR3-mediated drug accumulation by measuring mean fluorescence intensity measured after 30 mins by fluorescence microscopic analysis (reference value: 1.1); assay type: ADME, cell-based; conditions: hek293, 0.5 h
[14] = target: T4, Somatostatin receptor type 4; assay: Drug uptake in HEK293 cells co-expressing SSTR4 (unknown origin) and RFP assessed as SSTR4-mediated drug accumulation by measuring mean fluorescence intensity measured after 30 mins by fluorescence microscopic analysis (reference value: 1.1); assay type: ADME, cell-based; conditions: hek293, 0.5 h
[15] = target: T5, Somatostatin receptor type 5; assay: Drug uptake in HEK293 cells co-expressing SSTR5 (unknown origin) and RFP assessed as SSTR5-mediated drug accumulation by measuring mean fluorescence intensity measured after 30 mins by fluorescence microscopic analysis (reference value: 1.1); assay type: ADME, cell-based; conditions: hek293, 0.5 h
[16] = target: T1, Somatostatin receptor type 2; assay: Drug uptake in HEK293 cells co-expressing SSTR2 (unknown origin) and RFP assessed as SSTR2-mediated drug accumulation by measuring mean fluorescence intensity at 400 nM measured after 15 mins in presence of SSTR2 agonist octreotide by fluorescence assay; assay type: cell-based; conditions: hek293, 0.25 h, 0.4 µM
Summary of the method: (§3)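 FITC-peptide at 400 nM then added for 15 min. FITC/RFP fluorescence imaged; mean fluorescence intensity of FITC+ cells quantified (n = 10), representative of three experiments.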

[17] = target: T4, Somatostatin receptor type 4; assay: Drug uptake in HEK293 cells co-expressing SSTR4 (unknown origin) and RFP assessed as SSTR4-mediated drug accumulation by measuring mean fluorescence intensity at 400 nM measured after 15 mins in presence of SSTR2 agonist octreotide by fluorescence assay; assay type: cell-based; conditions: hek293, 0.25 h, 0.4 µM; summary of the method: as §3
[18] = Drug uptake in tumor of athymic nude mouse xenografted with human PANC1 cells at 120 mg/kg, iv measured after 24 hrs by fluorescent microscopic analysis; assay type: ADME, organism-based, Neoplasm; conditions: in vivo
Summary of the method: (§4)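 Five-week-old athymic nude mice inoculated subcutaneously in the dorsal left side with Panc-1 cells. When tumours reached 100 mm3, FITC-labelled peptide or peptide–CPT conjugate was given intravenously at 120 mg/kg as a single dose. At 24 h, tumour, spleen, pancreas, kidney and liver were excised and fluorescence was imaged by microscopy with a CCD camera.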

[19] = Drug uptake in kidney of athymic nude mouse xenografted with human PANC1 cells at 120 mg/kg, iv measured after 24 hrs by fluorescent microscopic analysis; assay type: ADME, organism-based; conditions: in vivo; summary of the method: as §4
[20] = Drug uptake in pancreas of athymic nude mouse xenografted with human PANC1 cells at 120 mg/kg, iv measured after 24 hrs by fluorescent microscopic analysis; assay type: ADME, organism-based; conditions: in vivo; summary of the method: as §4

T2 sequence (P32745 whole entry): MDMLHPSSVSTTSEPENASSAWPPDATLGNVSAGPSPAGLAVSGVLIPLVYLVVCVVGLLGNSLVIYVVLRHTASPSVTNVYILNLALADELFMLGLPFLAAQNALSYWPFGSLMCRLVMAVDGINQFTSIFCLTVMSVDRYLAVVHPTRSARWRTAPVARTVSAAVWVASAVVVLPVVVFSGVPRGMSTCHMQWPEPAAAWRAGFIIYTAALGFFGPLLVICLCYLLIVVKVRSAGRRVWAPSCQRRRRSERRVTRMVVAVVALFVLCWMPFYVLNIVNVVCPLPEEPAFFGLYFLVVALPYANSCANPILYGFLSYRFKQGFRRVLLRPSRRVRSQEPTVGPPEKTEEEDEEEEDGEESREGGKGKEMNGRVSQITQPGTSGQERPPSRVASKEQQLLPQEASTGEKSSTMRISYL
T3 sequence (P30872 whole entry): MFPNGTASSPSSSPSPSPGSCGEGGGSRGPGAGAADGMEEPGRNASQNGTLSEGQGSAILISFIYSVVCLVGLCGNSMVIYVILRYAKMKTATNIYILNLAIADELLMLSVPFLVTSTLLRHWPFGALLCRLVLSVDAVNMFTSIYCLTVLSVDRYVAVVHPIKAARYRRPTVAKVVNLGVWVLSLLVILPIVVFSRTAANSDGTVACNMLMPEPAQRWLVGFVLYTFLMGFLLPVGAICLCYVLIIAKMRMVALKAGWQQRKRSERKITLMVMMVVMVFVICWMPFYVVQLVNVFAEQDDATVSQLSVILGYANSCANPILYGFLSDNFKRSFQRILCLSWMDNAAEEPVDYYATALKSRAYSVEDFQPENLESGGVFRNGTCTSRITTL
T5 sequence (P35346 whole entry): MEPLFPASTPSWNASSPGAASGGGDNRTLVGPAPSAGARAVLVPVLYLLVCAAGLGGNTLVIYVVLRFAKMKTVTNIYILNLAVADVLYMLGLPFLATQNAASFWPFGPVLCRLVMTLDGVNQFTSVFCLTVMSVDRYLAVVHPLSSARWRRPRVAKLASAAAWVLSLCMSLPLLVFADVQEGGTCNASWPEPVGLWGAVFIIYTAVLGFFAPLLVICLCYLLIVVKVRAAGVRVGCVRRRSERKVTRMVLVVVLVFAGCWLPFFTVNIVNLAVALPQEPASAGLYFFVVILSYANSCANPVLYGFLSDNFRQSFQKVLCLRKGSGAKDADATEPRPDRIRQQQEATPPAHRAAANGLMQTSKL
T1 sequence (P30874 whole entry): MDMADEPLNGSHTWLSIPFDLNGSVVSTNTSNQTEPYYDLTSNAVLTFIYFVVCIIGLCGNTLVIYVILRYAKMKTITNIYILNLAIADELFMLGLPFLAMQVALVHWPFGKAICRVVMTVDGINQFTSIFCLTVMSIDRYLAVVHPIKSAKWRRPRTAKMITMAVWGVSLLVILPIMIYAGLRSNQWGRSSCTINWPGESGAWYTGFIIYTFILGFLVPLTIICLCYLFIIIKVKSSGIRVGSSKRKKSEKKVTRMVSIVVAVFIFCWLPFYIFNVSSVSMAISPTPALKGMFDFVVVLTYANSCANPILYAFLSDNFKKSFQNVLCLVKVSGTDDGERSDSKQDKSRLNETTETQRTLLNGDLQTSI
T4 sequence (P31391 whole entry): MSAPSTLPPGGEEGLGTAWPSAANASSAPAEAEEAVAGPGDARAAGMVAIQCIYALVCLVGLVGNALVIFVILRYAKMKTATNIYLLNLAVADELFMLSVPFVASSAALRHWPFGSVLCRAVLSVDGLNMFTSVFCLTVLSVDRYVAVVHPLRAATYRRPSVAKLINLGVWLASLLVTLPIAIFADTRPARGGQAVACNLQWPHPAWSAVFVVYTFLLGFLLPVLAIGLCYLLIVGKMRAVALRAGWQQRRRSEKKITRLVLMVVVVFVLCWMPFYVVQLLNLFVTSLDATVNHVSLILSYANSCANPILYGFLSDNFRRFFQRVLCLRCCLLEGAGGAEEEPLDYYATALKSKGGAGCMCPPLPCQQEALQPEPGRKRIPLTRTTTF

| SMILES | half-life [1] | pIC50 [2] | pIC50 [3] | pIC50 [4] | pIC50 [5] | further results |
| --- | --- | --- | --- | --- | --- | --- |
| COc1cc(C2c3[nH]c4ccccc4c3CC3COC(=O)N32)cc(OC)c1OC(=O)NCCCC(=O)N[C@H](Cc1ccccc1)C(=O)N[C@H]1CSSCCN(CC(N)=O)C(=O)[C@H](Cc2ccccc2)NC(=O)[C@H]([C@@H](C)O)NC(=O)[C@H](CCCCN)NC(=O)[C@H](Cc2c[nH]c3ccccc23)NC(=O)[C@@H](Cc2c[nH]c3ccccc23)NC(=O)[C@H](Cc2ccccc2)NC1=O (stereo partly drawn) | 5 h | 6.60 | 7.05 | 5.53 | 5.67 | – |
| COc1cc([C@@H]2c3[nH]c4ccccc4c3C[C@H]3COC(=O)N32)cc(OC)c1O | – | 5.80 | 5.91 | – | 6.21 | – |
| COc1ccc(/C=C\c2cc(OC)c(OC)c(OC)c2)cc1O [COMBRETASTATIN A4] | – | 6.08 | – | – | 6.80 | – |
| C[C@@H](O)[C@@H]1NC(=O)[C@H](CCCCN)NC(=O)[C@H](Cc2c[nH]c3ccccc23)NC(=O)[C@@H](Cc2c[nH]c3ccccc23)NC(=O)[C@H](Cc2ccccc2)NC(=O)[C@@H](NC(=O)[C@H](N)Cc2ccccc2)CSSCCN(CC(N)=O)C(=O)[C@H](Cc2ccccc2)NC1=O | – | < 4.30 | < 4.30 | < 4.30 | < 4.30 | – |
| C[C@@H](O)[C@@H]1NC(=O)[C@H](CCCCN)NC(=O)[C@@H](Cc2c[nH]c3ccccc23)NC(=O)[C@H](Cc2ccccc2)NC(=O)[C@@H](NC(=O)[C@H](N)Cc2ccccc2)CSSC[C@@H](C(=O)N[C@H](CO)[C@@H](C)O)NC1=O | – | – | – | – | – | inhibition [6]: Active; inhibition [7]: Active |
| COc1cc(/C=C\c2ccc(ON[C@H](Cc3ccccc3)C(=O)N[C@@H](CCCNC(=N)N)C(=O)N[C@H]3CSSCCN(CC(N)=O)C(=O)[C@H](Cc4ccccc4)NC(=O)[C@H]([C@@H](C)O)NC(=O)[C@H](CCCCN)NC(=O)[C@@H](Cc4c[nH]c5ccccc45)NC(=O)[C@H](Cc4ccccc4)NC3=O)c(OC(=O)NCCCC(C)=O)c2)cc(OC)c1OC | 15 h | 6.17 | 6.28 | 5.76 | 5.93 | – |
| C[C@@H](O)[C@@H]1NC(=O)[C@H](CCCCN)NC(=O)[C@@H](Cc2c[nH]c3ccccc23)NC(=O)[C@H](Cc2ccccc2)NC(=O)[C@@H](NC(=O)[C@H](CCCNC(=N)N)NC(=O)[C@H](N)Cc2ccccc2)CSSCCN(CC(N)=O)C(=O)[C@H](Cc2ccccc2)NC1=O (HELM PEPTIDE1{[dF].R.C.F.[dW].K.T.F.[O=C(CN(CCS[*:3])[*:1])[*:2]].[am]}$PEPTIDE1,PEPTIDE1,3:R3-9:R3$$$V2.0) | – | < 4.30 | < 4.30 | < 4.30 | < 4.30 | – |
| C[C@@H](O)[C@@H]1NC(=O)[C@H](CCCCN)NC(=O)[C@H](Cc2c[nH]c3ccccc23)NC(=O)[C@@H](Cc2c[nH]c3ccccc23)NC(=O)[C@H](Cc2ccccc2)NC(=O)[C@@H](NC(=O)[C@@H](Cc2ccccc2)NC(=O)CCCNC(=S)Nc2ccc(-c3c4ccc(=O)cc-4oc4cc(O)ccc34)c(C(=O)O)c2)CSSCCN(CC(N)=O)C(=O)[C@H](Cc2ccccc2)NC1=O | – | – | – | – | – | inhibition [8]: inactive; inhibition [6]: Active; inhibition [7]: Active; inhibition [9]: Active; inhibition [10]: Active; Flu intensity [11]: 0.9; Flu intensity [12]: 6.7; Flu intensity [13]: 42.1; Flu intensity [14]: 32.4; Flu intensity [15]: 48.8; Flu intensity [16]: 0.9; Flu intensity [17]: 21.1 |
| CC[C@@]1(O)C(=O)OCc2c1cc1n(c2=O)Cc2cc3ccccc3nc2-1 [CAMPTOTHECIN] | – | – | 6.68 | 6.74 | 7.05 | – |
| COc1cc(C2c3[nH]c4ccccc4c3CC3COC(=O)N32)cc(OC)c1OC(=O)NCCCC(=O)N[C@H](Cc1ccccc1)C(=O)N[C@@H](CCCNC(=N)N)C(=O)N[C@H]1CSSCCN(CC(N)=O)C(=O)[C@H](Cc2ccccc2)NC(=O)[C@H]([C@@H](C)O)NC(=O)[C@H](CCCCN)NC(=O)[C@@H](Cc2c[nH]c3ccccc23)NC(=O)[C@H](Cc2ccccc2)NC1=O (stereo partly drawn) | 3 h | 5.83 | 5.84 | 6.57 | 6.85 | – |
| COc1ccc(/C=C\c2cc(OC)c(OC)c(OC)c2)cc1OC(=O)NCCCC(=O)N[C@H](Cc1ccccc1)C(=O)N[C@H]1CSSCCN(CC(N)=O)C(=O)[C@H](Cc2ccccc2)NC(=O)[C@H]([C@@H](C)O)NC(=O)[C@H](CCCCN)NC(=O)[C@H](Cc2c[nH]c3ccccc23)NC(=O)[C@@H](Cc2c[nH]c3ccccc23)NC(=O)[C@H](Cc2ccccc2)NC1=O | 18 h | 5.59 | 5.68 | 5.57 | 5.92 | – |
| C[C@@H](O)[C@@H]1NC(=O)[C@H](CCCCN)NC(=O)[C@@H](Cc2c[nH]c3ccccc23)NC(=O)[C@H](Cc2ccccc2)NC(=O)[C@@H](NC(=O)[C@H](CCCNC(=N)N)NC(=O)[C@@H](Cc2ccccc2)NC(=O)CCCNC(=S)Nc2ccc(-c3c4ccc(=O)cc-4oc4cc(O)ccc34)c(C(=O)O)c2)CSSCCN(CC(N)=O)C(=O)[C@H](Cc2ccccc2)NC1=O | – | – | – | – | – | inhibition [8]: inactive; inhibition [6]: Active; inhibition [7]: Active; inhibition [9]: Active; inhibition [10]: Active; Drug uptake [18]: Active; Drug uptake [19]: Active; Drug uptake [20]: Not Active |
